NALP1 yeast inh – NALP1 inflammasome inhibitors in reconstituted yeast, colorimetric, S. cerevisiae, triplicate retest; S. cerevisiae NALP1/ASC/caspase-1 growth, X-gal OD620, 72 h; inhibition, % at 10 µM; 0.61% of 280,000 active; AID 2071, 2009; in the data active means inhibition mostly above about 24%, no sharp cut-off; inactive means mostly below about 32%
UCH37 inh – inhibitors of human UCH37 deubiquitinase, primary screen, biochemical, Ub-AMC cleavage, fluorescence | AID 588478, 2011 | Ubiquitin carboxyl-terminal hydrolase isozyme L5 (Homo sapiens), Q9Y5K5 | 0.33% of 330,000 active | inhibition, % (concentration not given with the values) | purified proteasome/UCH37;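 active means mean inhibition over replicate wells above about 20%, limit read from the data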;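 further: 0% = compound-free wells with enzyme and 100% = wells lacking proteasome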
Target sequence (Q9Y5K5 whole entry, looked up): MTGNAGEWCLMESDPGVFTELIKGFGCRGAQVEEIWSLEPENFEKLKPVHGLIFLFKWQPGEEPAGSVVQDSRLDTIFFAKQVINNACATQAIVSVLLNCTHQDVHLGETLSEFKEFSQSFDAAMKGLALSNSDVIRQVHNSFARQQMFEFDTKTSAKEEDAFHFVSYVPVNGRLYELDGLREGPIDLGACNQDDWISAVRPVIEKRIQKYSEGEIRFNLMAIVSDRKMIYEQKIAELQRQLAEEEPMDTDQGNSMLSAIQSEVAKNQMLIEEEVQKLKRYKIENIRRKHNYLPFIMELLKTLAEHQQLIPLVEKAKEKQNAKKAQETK
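Material: human UCH37 enzyme supplied as purified proteasome complex. Measure: % inhibition of Ub-AMC cleavage fluorescence. Medium: pH 7.4 Tris-HCl (50 mM) with ovalbumin, ATP-MgCl2, DTT. Times: 30 min preincubation with enzyme, 25 min cleavage at room temperature. Detection: AMC fluorescence intensity at 355/460 nm.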
ALR inh – inhibitors of human ALR sulfhydryl oxidase, primary screen, biochemical, H2O2 detection, HRP-luminol luminescence, single point; 3.8% of 290,000 active; FAD-linked sulfhydryl oxidase ALR (Homo sapiens), P55789; purified ALR, DTT oxidation; inhibition, % (no concentration beside the values);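 active means mean replicate inhibition above about 79%, with every replicate also reaching it, limit read from the data; inconclusive means only one of the two criteria met; inactive means mean below limit and not every replicate reaching it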
Target sequence (P55789 whole entry, looked up): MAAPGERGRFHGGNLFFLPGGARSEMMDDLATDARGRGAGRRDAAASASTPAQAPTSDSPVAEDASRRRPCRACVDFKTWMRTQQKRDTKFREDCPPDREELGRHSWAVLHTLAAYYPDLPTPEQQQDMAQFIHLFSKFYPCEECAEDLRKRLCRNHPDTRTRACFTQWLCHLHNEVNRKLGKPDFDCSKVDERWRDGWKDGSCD
NALP3 yeast inh – NALP3 inflammasome inhibitors in reconstituted yeast, primary screen, luminescence, uHTS; 0.39% of 330,000 active; inhibition, % at 10 µM; AID 2825, 2010; Yeast reconstituted NLRP3/ASC/caspase-1, beta-gal luminescence, 24 h;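 active means inhibition of 50% or more; inactive means inhibition below 50%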;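 further: plate controls were induced DMSO wells for no effect and uninduced yeast grown without galactose for full effect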
Calb FLC – C. albicans growth inhibition with fluconazole, primary screen, CaCi-2 strain, Alamar Blue fluorescence | C. albicans CaCi-2 + fluconazole, 48 h | growth inhibition, % (no concentration beside the values) | 0.57% of 300,000 active | AID 1979, 2009;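 active means growth inhibition above about 58% in most replicates, limit read from the data, passing the limit was not always enough; inconclusive means exactly half the replicates above a set limit; inactive means most replicates below a set limit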;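 further: all wells also contain fluconazole at 8 µg/ml as a sub-toxic cotreatment; 0% = median of DMSO wells and 100% = median of geldanamycin control wells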
ATG4B inh – ATG4B protease inhibitors, primary screen, biochemical, fluorescence, uHTS | AID 504462, 2011 | inhibition, % at 8.33 µM | Cysteine protease ATG4B (Homo sapiens), Q9Y4P1 | ATG4B cleavage of LC3-PLA2, NBD-HPC fluorescence, 1 h | 0.51% of 340,000 active; in the data active means inhibition above about 40%
Numbers without * were called inactive; i = inactive; ? = inconclusive; . = no result given. The list is not random: actives were taken first. Their share in the collection is about 4.8%.

SMILES | NALP1 yeast inh | UCH37 inh | ALR inh | NALP3 yeast inh | Calb FLC | ATG4B inh
CCn1cc(C=NNC(=O)COc2cccc(C)c2C)c(C)n1 | . | 3 | . | . | . | .
COc1c(Cl)cc(C(=O)NN)cc1Cl | 4 | 2 | 89* | 0 | 15 | 1
CC(CC(=O)Nc1ccc(N(C)C)cc1)=NNC(=O)c1ccccc1F | . | 1 | . | . | . | .
CCn1c(CNc2ccccc2Cl)nnc1SCC(=O)NCc1ccccc1 | -61 | 2 | -3 | -2 | 22 | -12
Fc1ccccc1Sc1ccccc1CNC1=NCCN1 | 42 | 6 | -4 | 14 | -15 | 6
CCOC(=O)/C(=C/C=C1\Sc2cc(OCC)c(OCC)cc2N1CC)C(C)=O | -6 | 7 | 92* | 18 | -30 | -46
Oc1c(Cl)cc(CN2CCOCC2)c2cccnc12 | . | 2 | 32 | -16 | . | -5
CCC(=O)N1CCc2cc(S(=O)(=O)CCC(=O)NCc3ccc(C)cc3)ccc21 | 18 | 1 | 4 | -2 | 4 | 4
COC(=O)c1ccc(N=Cc2c(C(F)(F)F)[nH][nH]c2=O)cc1 | 27* | 0 | 0 | 5 | -7 | 0
CC1CCCC(C)N1C(=O)CSc1nc2ccccc2s1 (stereo not given) | -4 | 5 | 98* | 7 | -7 | -7
COCCNC(=S)N/N=C(\C)c1ccc(O)cc1 | 3 | . | 99* | 6 | 0 | 7
Cc1cc(C)n2nc(C(=O)N3CCCC(Nc4ccc(C(C)C)cc4)C3)cc2n1 (stereo not given) | 8 | -25 | 97* | 14 | -10 | 26
Cc1ccc(/C=N/NC(=O)CN2CCN(Cc3ccccc3)CC2)o1 | 45* | . | -1 | 8 | -1 | -4
CCN1CCN(c2ccc(NC(=O)c3cccc(OCc4ccccc4)c3)cc2)CC1 | 45 | -11 | 7 | 38 | 2 | 2
Cc1ccc(C(=O)NN=Cc2cccc(OC(=O)/C=C/c3ccco3)c2)cn1 | . | 2 | . | . | . | .
CCc1sc(NS(C)(=O)=O)nc1-c1ccccc1 | 6 | 3 | 98* | 19 | 22 | -5
COc1ccc(/C=C/C(=O)NCC(=O)NN=C(CCC(=O)O)c2ccccc2)cc1 | . | 4 | . | . | . | .
COc1ccc(C(=O)ON=Cc2ccc(S(=O)(=O)c3ccc(Cl)cc3)nc2)cc1 | . | -6 | . | . | . | .
O=C(O)CC1S/C(=N/N=Cc2ccc(-c3ccc(Cl)c([N+](=O)[O-])c3)o2)NC1=O (stereo not given) | . | 19 | . | . | . | .
COc1cc(NC(=S)NC2CC(C)(C)NC(C)(C)C2)cc(OC)c1 | -2 | 0 | . | -11 | -3 | -5
COc1ccc(CCSc2nnc(C3CCCCC3)n2N)cc1 | 13 | 0 | 96* | -1 | -3 | 4
CC1CN(C2CCCCC2)c2nc3c(c(=O)[nH]c(=O)n3C)n2C1 (stereo not given) | . | 2 | 95* | -2 | 1 | 0
CCCCC12CN3CCN(CC(C3)C1=NNC(=O)c1ccccc1N)C2 | . | -141 | . | . | . | .
COc1c(Cl)cnn(-c2ccc(Cl)c(Cl)c2)c1=O | 37* | 5 | 4 | 16 | 4 | -4
N#Cc1nc(COc2ccc(Cl)cc2)oc1N1CCCCCC1 | 9 | 5 | . | 13 | . | 6
SMILES | NALP1 yeast inh | UCH37 inh | ALR inh | NALP3 yeast inh | Calb FLC | ATG4B inh
CCN(CC)c1ccc(NC(=O)C2CC3CCC2C3)cc1 (stereo not given) | 12 | -3 | 99* | 44 | -15 | 1
CC(C)(NO)C(=NO)c1ccc(Br)cc1 | . | 5 | . | . | . | .
Cc1cc(Nc2ccccc2)n(CCOC(=O)COc2ccccc2)n1 | 9 | 2 | 98* | -1 | -2 | -2
O=C(c1ccc(CS(=O)(=O)c2ccc(Br)cc2)o1)N1CCN(c2ccccn2)CC1 | -9 | 2 | 0 | 1 | -2 | -7
O=C(NN=Cc1ccccn1)c1cc(-c2ccccc2)nc2ccccc12 | . | 2 | . | . | . | .
CC(C)CN(C(=O)CN1CCN(c2ccc(O)cc2)CC1)c1c(N)n(CC(C)C)c(=O)[nH]c1=O | 22 | 2 | 99* | -3 | -1 | -1
CC(=O)NC1C(=O)N=C(SCC(=O)Nc2cccc(Cl)c2)NC1=O (stereo not given) | -2 | 8 | 99* | -11 | 3 | 2
Fc1cccc(Nc2c3c(nc4ccccc24)CCC3)c1 | 20 | -25 | 2 | 24 | -5 | 15
CC(Cn1nnc([N+](=O)[O-])n1)=NNC(=O)c1ccc(C)cc1 | . | 7 | . | . | . | .
CC(=O)n1c2c(c3ccccc31)OC(N)=C(C#N)C2c1ccc(C(C)C)cc1 (stereo not given) | 34* | -14 | -15 | 14 | 7 | 35
CCOc1cccc(C=NNc2ccc(S(=O)(=O)Nc3ccccc3C(=O)O)cc2[N+](=O)[O-])c1O | . | 8 | 57 | 13 | . | 25
Cc1ccc(C=NNC(=O)C[n+]2ccccc2)s1 | . | 7 | . | . | . | .
CCS(=O)(=O)N1CCN=C1SCc1ccc(F)cc1 | 14 | 4 | 89* | 8 | 0 | -7
O=C(Nc1ccc(S(=O)(=O)Nc2ncccn2)cc1)C1=COCCO1 | . | . | 97* | 17 | 7 | 0
CNc1nc(N)c(C(=O)C23CC4CC(CC(C4)C2)C3)s1 | 8 | 2 | 98* | 23 | -5 | 17
CC(=NOc1cccc(F)n1)c1ccc(Cl)cc1Cl | . | 0 | . | . | . | .
Cc1ccc(C(=O)Nc2nc3ccccc3c(=O)s2)cc1 | 22 | 6 | 2 | 23 | 87* | -13
CCC(CC)C(=O)Nc1cccc(C(C)=NNC(=O)c2ccccc2Cl)c1 | . | 2 | . | . | . | .
CC(=NNS(=O)(=O)c1ccc(C)cc1)c1cccc(NC(=O)c2cccc(Cl)c2)c1 | . | 2 | . | . | . | .
C=C1C(=O)O[C@@H]2[C@H]1[C@@H](OC(=O)/C(C)=C/C)CC(C)=CC(=O)C=C(C)[C@@H]2O | . | -1 | . | . | . | .
O=C(CN1CCN(c2ccccc2)CC1)N1CCN(c2ccccc2)CC1 | -4 | 5 | 99* | 23 | 3 | -1
O=C(CSc1cccc[n+]1[O-])c1cc2ccccc2o1 | 12 | 4 | 94* | 22 | -11 | 0
COc1ccc(C=c2sc(=CC(=O)c3ccc(C)cc3)[nH]c2=O)c(OC)c1 | . | 10 | . | . | . | .

Screening data as filed in PubChem BioAssay.
